Laboratory results as given in ChEMBL document CHEMBL4138082 (Eur J Med Chem, 2017).
Calls of active or inactive are those of the source. No cut-off for these calls is given here.

Tests used:
[1] = test system: HepG2; assay: Induction of apoptosis in human HepG2 cells assessed as early apoptotic cells at 0.125 uM after 48 hrs by […] based flow cytometry (reference value: 3.18%); type: functional
[2] = test system: HepG2; assay: Induction of apoptosis in human HepG2 cells assessed as early apoptotic cells at 0.0625 uM after 48 hrs in presence of hemoglobin by Annexin V-APC/7-AAD staining based flow cytometry (reference value: 3.18%); type: functional
[3] = test system: HepG2; assay: Cell cycle arrest in human HepG2 cells assessed as G2 phase accumulation at 0.0625 uM after 48 hrs in presence of hemoglobin by propidium iodide staining based flow cytometry (reference value: 10.67%); type: functional
[4] = test system: HepG2; assay: Induction of apoptosis in human HepG2 cells assessed as viable cells at 0.125 uM after 48 hrs by Annexin V-APC/7-AAD staining based flow cytometry (reference value: 91.07%); type: functional; settings: HepG2, 48 h, read-out: Activity
[5] = test system: HepG2; assay: Cell cycle arrest in human HepG2 cells assessed as S phase accumulation at 0.125 uM after 48 hrs in presence of hemoglobin by propidium iodide staining based flow cytometry (reference value: 36.40%); type: functional
[6] = test system: PC-3; assay: Antiproliferative activity against human PC3 cells after 72 hrs by MTT assay; type: functional, cell-based; settings: PC-3, 72 h
Summary of the method: (§1)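 MTT assay. Cells were seeded and grown 24 h at 37 °C in 5% CO2, then exposed to compound or left untreated for 72 h. MTT (5 mg/mL stock) was added for 4 h and the formazan dissolved in DMSO. OD was read at 570 nm. IC50 is the concentration giving 50% growth inhibition, reported as mean ± SD of three independent experiments. Vehicle reference was 0.1% DMSO.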

[7] = test system: HepG2; assay: Induction of apoptosis in human HepG2 cells assessed as late apoptotic cells at 0.0625 uM after 48 hrs in presence of hemoglobin by Annexin V-APC/7-AAD staining based flow cytometry (reference value: 3.36%); type: functional
[8] = test system: HepG2; assay: Induction of apoptosis in human HepG2 cells assessed as viable cells at 0.25 uM after 48 hrs by Annexin V-APC/7-AAD staining based flow cytometry (reference value: 91.07%); type: functional; settings: HepG2, 48 h, read-out: Activity
[9] = test system: HepG2; assay: Cell cycle arrest in human HepG2 cells assessed as G2 phase accumulation at 0.125 uM after 48 hrs in presence of hemoglobin by propidium iodide staining based flow cytometry (reference value: 10.67%); type: functional
[10] = test system: HepG2; assay: Induction of apoptosis in human HepG2 cells assessed as cell population with mitochondrial membrane potential loss at 0.25 uM measured after 48 hrs by JC-1 staining based flow cytometry (reference value: 1.49%); type: functional
Summary of the method: (§2)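 HepG-2 cells were exposed 48 h to 0.0625, 0.125 or 0.25 µM or to vehicle, then washed in PBS and stained with JC-1 in the dark. Red aggregate versus green monomer fluorescence was measured by flow cytometry to give the percentages of cells with healthy versus collapsed mitochondrial membrane potential.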

[11] = Selectivity index, ratio of IC50 for human L02 cells to IC50 for human HepG2 cells; type: toxicity; settings: L02 cells and HepG2 cells, read-out: Ratio IC50
Summary of the method: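 MTT assay: cells grown 24 h at 37 °C, 5% CO2, then exposed 72 h; MTT (5 mg/mL) added for 4 h, formazan dissolved in DMSO, OD read at 570 nm. Vehicle 0.1% DMSO. Three independent experiments.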

[12] = test system: HepG2; assay: Downregulation of HO-1 expression in human HepG2 cells after 24 hrs by protein array assay; type: functional, cell-based
Summary of the method: (§3)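 Lysates from HepG-2 cells treated 24 h were incubated overnight at 4 °C on a membrane array of 35 apoptosis-related proteins. A biotinylated detection antibody cocktail was then applied for 1 h at room temperature. Relative expression was read from chemiluminescent spots by densitometry.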

[13] = test system: L02; assay: Cytotoxicity against human L02 cells assessed as reduction in cell viability after 72 hrs by MTT assay; type: cell-based; settings: L02, 72 h; summary of the method: as §1
[14] = test system: HepG2; assay: Cell cycle arrest in human HepG2 cells assessed as G2 phase accumulation at 0.125 uM after 48 hrs by propidium iodide staining based flow cytometry (reference value: 23.38%); type: functional
Summary of the method: (§4)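 HepG-2 cells were plated and grown 24 h at 37 °C, then treated 48 h at 0, 0.0625, 0.125 or 0.25 µM, with 0.1% DMSO as control. Cells were fixed overnight in 70% ethanol at 4 °C, treated with RNase A and stained with propidium iodide. DNA content was measured by flow cytometry to give cell-cycle phase distribution.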

[15] = test system: HepG2; assay: Downregulation of Bcl-xl level in human HepG2 cells up to 0.25 uM after 48 hrs by Western blot method; type: functional, cell-based
Summary of the method: (§5)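 HepG-2 cells were exposed 48 h to 0, 0.0625, 0.125 or 0.25 µM and lysed on ice for 20 min. Equal protein loads were run on 12% SDS-PAGE and transferred to PVDF. Membranes were probed overnight at 4 °C with primary antibodies, then with HRP-conjugated secondaries, and detected by ECL chemiluminescence.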

[16] = test system: HepG2; assay: Downregulation of survivin expression in human HepG2 cells after 24 hrs by protein array assay; type: functional, cell-based; summary of the method: as §3
[17] = test system: HepG2; assay: Upregulation of Bax level in human HepG2 cells up to 0.25 uM after 48 hrs by Western blot method; type: functional, cell-based
[18] = test system: HepG2; assay: Induction of apoptosis in human HepG2 cells assessed as cell population with intact mitochondrial membrane potential at 0.125 uM measured after 48 hrs by JC-1 staining based flow cytometry (reference value: 98.51%); type: functional; summary of the method: as §2
[19] = test system: HepG2; assay: Induction of apoptosis in human HepG2 cells assessed as cell population with intact mitochondrial membrane potential at 0.0625 uM measured after 48 hrs by JC-1 staining based flow cytometry (reference value: 98.51%); type: functional; summary of the method: as §2
[20] = test system: HepG2; assay: Downregulation of pro-caspase 3 level in human HepG2 cells up to 0.25 uM after 48 hrs by Western blot method; type: functional, cell-based; summary of the method: as §5
[21] = test system: HepG2; assay: Cell cycle arrest in human HepG2 cells assessed as G2 phase accumulation at 0.25 uM after 48 hrs by propidium iodide staining based flow cytometry (reference value: 23.38%); type: functional; summary of the method: as §4
[22] = test system: HepG2; assay: Induction of apoptosis in human HepG2 cells assessed as early apoptotic cells at 0.125 uM after 48 hrs in presence of hemoglobin by Annexin V-APC/7-AAD staining based flow cytometry (reference value: 3.18%); type: functional
[23] = test system: HepG2; assay: Induction of apoptosis in human HepG2 cells assessed as late apoptotic cells at 0.125 uM after 48 hrs by […] (reference value: 3.36%); type: functional
[24] = test system: HepG2; assay: Cell cycle arrest in human HepG2 cells assessed as S phase accumulation at 0.25 uM after 48 hrs in presence of hemoglobin by propidium iodide staining based flow cytometry (reference value: 36.40%); type: functional
[25] = test system: HepG2; assay: Cell cycle arrest in human HepG2 cells assessed as G2 phase accumulation at 0.0625 uM after 48 hrs by propidium iodide staining based flow cytometry (reference value: 23.38%); type: functional; summary of the method: as §4
[26] = test system: HepG2; assay: Cell cycle arrest in human HepG2 cells assessed as S phase accumulation at 0.0625 uM after 48 hrs in presence of hemoglobin by propidium iodide staining based flow cytometry (reference value: 36.40%); type: functional
[27] = test system: HepG2; assay: Cell cycle arrest in human HepG2 cells assessed as G1 phase accumulation at 0.25 uM after 48 hrs by propidium iodide staining based flow cytometry (reference value: 32.74%); type: functional; summary of the method: as §4

- IC50 [6]: 0.025 µM
Structure (SMILES): C[C@H]1CCC/C=C/[C@@H]2C[C@H](OC(=O)CCCC(=O)OCCOc3no[n+]([O-])c3S(=O)(=O)c3ccccc3)C[C@H]2[C@H](OC(=O)CCCC(=O)OCCOc2no[n+]([O-])c2S(=O)(=O)c2ccccc2)/C=C/C(=O)O1
- Activity [1]: 13.23%
- Activity [2]: 3.25%
- Activity [3]: 7.2%
- viability at 0.125 µM [4]: 63%
- Activity [5]: 30.54%
- Activity [7]: 6.68%
- viability at 0.25 µM [8]: 39.3%
- Activity [9]: 6.22%
- Activity [10]: 60.14%
- selectivity ratio [11]: 33
- Activity [12]: Active
- IC50 [13]: 6 µM
- Activity [14]: 17%
- Activity [15]: Active
- Activity [16]: Active
- Activity [17]: Active
- Activity [18]: 64.55%
- Activity [19]: 83.42%
- Activity [20]: Active
- Activity [21]: 2.67%
- Activity [22]: 3.49%
- Activity [23]: 21.42%
- Activity [24]: 22.37%
- Activity [25]: 18.96%
- Activity [26]: 24.74%
- Activity [27]: 25.17%
